Experiments:
LN229 glioma cells [1] = assay: Wound healing migration assay, LN229; format: cell-based, human; conditions: LN229, 16 h wound healing, dosage under IC50
Summary of the method: (§1)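 Cells plated at 1×10^5 per well in 12-well plates at 37°C, 5% CO2. At 90% confluence the medium was removed and the monolayer scratched with a 200 μL pipette tip, then washed three times. Wound imaged at 0 and 16 h, and migration calculated from the change in wound area, with 0 h DMSO-control area set to 100%.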

[2] = tested on: NHA (normal human astrocyte); assay: MTS cell viability assay, NHA; format: cell-based
LN229 glioma cells [3] = assay: BrdU proliferation assay, LN229; format: cell-based, human; conditions: for effect on cell proliferation: LN229, 48 h, single dose
LN229 glioma cells [4] = assay: Cell cycle analysis; format: cell-based, human; conditions: LN229, 48 h, low-dose
Summary of the method: (§2)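 Treated 48 h, then fixed in 70% ethanol at 4°C and held overnight at −20°C. Washed twice in cold PBS containing 1% FBS, then stained with PI solution containing Tween 20 and RNase A for 30 min at 37°C in the dark. DNA content read by flow cytometry. Mean ± s.d., n = 3, against control by t test or one-way ANOVA.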

[5] = tested on: SVG p12 normal brain cell line; assay: MTS cell viability assay, SVG p12; format: cell-based, human
LN229 glioma cells [6] = assay: Colony formation assay, LN229; format: cell-based, human; conditions: LN229, cultured 2 weeks
Summary of the method: (§3)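 Cells seeded at 3000 per well in 6-well plates and grown 2 weeks, with test compound added on day 3. Colonies fixed in methanol and stained with 0.5% crystal violet. Image analysis counted colonies larger than 0.1 mm in diameter. Mean ± s.d., n = 3.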

GBM8401 glioma cells [7] = assay: BrdU proliferation assay, GBM8401; format: cell-based, human; conditions: GBM8401, 48 h; for effect on cell proliferation: single dose
GBM8401 glioma cells [8] = assay: Colony formation assay, GBM8401; format: cell-based, human; conditions: GBM8401, cultured 2 weeks
Summary of the method: as §3

GBM8401 glioma cells [9] = assay: Wound healing migration assay, GBM8401; format: cell-based, human; conditions: GBM8401, 16 h wound healing, dosage under IC50
Summary of the method: as §1

GBM8401 glioma cells [10] = assay: MTS cell viability assay, GBM8401; format: cell-based, human
Summary of the method: (§4)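 Cells in DMEM with 10% FBS and penicillin/streptomycin at 37°C under 5% CO2, seeded in 96-well plates (LN229 3000, GBM8401 2000 cells per well). Exposed to test compound for 24 h, then incubated 2 h with MTS reagent added to the medium. Absorbance read at 490 nm, and IC50 determined from the viability data.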

LN229 glioma cells [11] = assay: MTS cell viability assay, LN229; format: cell-based, human
Summary of the method: as §4

GBM8401 glioma cells [12] = assay: Cell cycle analysis; format: cell-based, human; conditions: GBM8401, 48 h, low-dose
Summary of the method: as §2

[13] = SVG p12, MTS assay, 24 h treatment
[14] = Homo sapiens, Glioma cell, 24 h

Compound | effect on migration (LN229 glioma cells [1]) | IC50 ([2]; NHA, MTS assay, 24 h treatment) [µM] | effect on cell proliferation (LN229 glioma cells [3]) | IC50 [5, 13] [µM] | effect on colony formation (LN229 glioma cells [6]) | effect on cell proliferation (GBM8401 glioma cells [7]) | effect on colony formation (GBM8401 glioma cells [8]) | effect on migration (GBM8401 glioma cells [9]) | IC50 (GBM8401 glioma cells [10]; [14]) [µM] | IC50 (LN229 glioma cells [11]; Homo sapiens, LN-229, 24 h) [µM] | other results
O=C(/C=C/c1ccc(O)cc1)CC(=O)/C=C/c1ccc(O)cc1 [Bisdemethoxycurcumin] | had no effect on the migration | 31.9 | significantly increased the cell proliferation | 29.2 | dose dependently increased colony formation | significantly increased the cell proliferation | dose dependently increased colony formation | had no effect on the migration | 32.4 | 26.8 | dose effect on cell proliferation (BrdU M1) (LN229 glioma cells [3]; LN229 (printed LN299), 48 h): dose-dependently increased M1; effect on S phase (LN229 glioma cells [4]): increased S phase not significantly; IC50 ([5]; Homo sapiens, SVGp12, 24 h, SVG p12, MTS assay, 24 h treatment): 30 µM; dose effect on cell proliferation (BrdU M1) (GBM8401 glioma cells [7]): dose-dependently increased M1; effect on cell viability (GBM8401 glioma cells [10]; GBM8401, low-dose): slightly increased cell viability; effect on cell viability (LN229 glioma cells [11]; LN229, low-dose): slightly increased cell viability; effect on S phase (GBM8401 glioma cells [12]): increased S phase not significantly
COc1cc(/C=C/C(=O)CC(=O)/C=C/c2ccc(O)c(OC)c2)ccc1O [Curcumin] | dose-dependently inhibited the migration | – | suppressed cell proliferation | – | inhibited colony formation | suppressed cell proliferation | inhibited colony formation | dose-dependently inhibited the migration | 6.31 | 5.85 | IC50 ([2]; Homo sapiens, Astrocyte, 24 h): 22.2 µM; IC50 ([5]; Homo sapiens, SVGp12, 24 h): 4.19 µM
Demethoxycurcumin | had no effect on the migration | 11.3 | promoted cell proliferation | 30 | suppressed colony formation in LN229 cells only in high-dose manner | reduce | not in GBM8401 cells | had no effect on the migration | – | – | IC50 (GBM8401 glioma cells [10]; GBM8401, MTS assay, 24 h treatment): 17.7 µM; IC50 (LN229 glioma cells [11]; LN229, MTS assay, 24 h treatment): 24.5 µM

— article PMC8349541 (OncoTargets and therapy, 2021)
